According to ChEMBL document CHEMBL3352368, “Amino derivatives of indolone-N-oxide: preparation and antiplasmodial properties” (Eur J Med Chem, 2014):

Legend:
Plasmodium falciparum = experiment: Antiplasmodial activity against chloroquine-resistant Plasmodium falciparum FcB1 infected in human RBC assessed as [3H]-hypoxanthine incorporation after 48 hrs by liquid scintillation counting analysis; assay type: functional, organism-based
In short: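 FcB1 maintained in RPMI 1640 with L-glutamine, 25 mM HEPES, 10% human serum, group O RBCs, 5% CO2; synchronized by magnetic enrichment then D-sorbitol lysis. Serial dilutions in culture medium; [3H]-hypoxanthine added at 24 h, harvest at 48 h after freeze-thaw. IC50 by linear regression on linear segments of semilog inhibition curves; triplicate, three repeats.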

[1] = Selectivity index, ratio of CC50 for human MCF7 cells to IC50 for chloroquine-resistant Plasmodium falciparum FcB1; assay type: functional
[2] = Cytotoxicity against human MCF7 cells assessed as decrease in cell viability after 48 hrs by XTT assay; assay type: cell-based
In short: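 MCF-7 cells grown as for parasite culture but with 10% fetal calf serum in place of human serum; trypsinized and seeded at 2 × 10^4 cells/well, incubated overnight, then compound added at final 1, 10 and 100 […] mL1. Viability read by XTT reduction after 48 h drug contact; experiments run twice in triplicate.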

[3] = Half life in human liver microsomes; assay type: ADME
Plasmodium berghei = experiment: In vivo antimalarial activity against Plasmodium berghei ANKA assessed as inhibition of parasitemia at 30 mg/kg/day; assay type: functional

half-life [3] [min] | SMILES | IC50 (Plasmodium falciparum; Plasmodium falciparum, FcB1) [µM] | Ratio CC50/IC50 [1] | CC50 at 48 h [2] [µM] | IC50 (Plasmodium falciparum) [µM] | inhibition in vivo at 30 mg/kg/day (Plasmodium berghei) [%]
 | COc1ccc2c(c1)[N+]([O-])=C(c1ccc(N)cc1)C2=O | 0.024 | 528 | 12.7 |  | 
 | CCOC(=O)c1ccc2c(c1)[N+]([O-])=C(c1ccccc1)C2=O | 0.284 | 91.9 | 26.4 |  | 
 | COc1ccc2c(c1)C(=O)C(c1ccc(N(C)C)cc1)=[N+]2[O-].Cl |  | >112333 | 33.7 | < 0.0003 | 
< 1 | O=C1C(c2ccc(Cl)cc2)=[N+]([O-])c2cc3c(cc21)OCO3 |  |  |  |  | 62.1
 | O=C1C(c2ccccc2)=[N+]([O-])c2cc([N+](=O)[O-])c(/C=C(\Cl)c3ccccc3)cc21 | 0.84 | 70 | 59 |  | 
 | Nc1ccc2c(c1)[N+]([O-])=C(CCCN1C(=O)c3ccccc3C1=O)C2=O | 8.3 | 0.8 | 6.6 |  | 
 | C[C@H]1[C@H](OC(=O)CCC(=O)O)O[C@@H]2O[C@@]3(C)CC[C@H]4[C@H](C)CC[C@@H]1[C@@]24OO3 [SODIUM ARESUNATE] | 0.006 |  |  |  | 
 | COc1ccc2c(c1)C(=O)C(c1ccc(N(C)C)cc1)=[N+]2[O-] |  | >14623 |  | < 0.003 | 15.3
 | COc1ccc2c(c1)C(=O)C(c1ccc(N3CCOCC3)cc1)=[N+]2[O-] | 0.0065 | >4538.5 | > 29.5 |  | 
 | CN(C)c1ccc(C2=[N+]([O-])c3cc(N)ccc3C2=O)cc1 | 12.3 | 1.8 | 21.3 |  | 
 | COc1ccc(C2=[N+]([O-])c3cc(N)ccc3C2=O)cc1 | 1.56 | >33 | > 37.3 |  | 
 | Nc1ccc2c(c1)[N+]([O-])=C(c1ccc(Cl)cc1)C2=O | 0.183 | 60 | 11 |  | 
 | COc1ccc2c(c1)C(=O)C(c1cccnc1)=[N+]2[O-] | 0.161 | 107 | 17.3 |  | 
 | COc1ccc2c(c1)C(=O)C(c1ccc(N(C)C)c(C)c1)=[N+]2[O-] | 0.04 | 885 | 35.4 |  | 
 | Nc1ccc(C2=[N+]([O-])c3ccccc3C2=O)cc1 | 0.168 | 77 | 13 |  | 
 | O=C1C(c2ccc(Cl)cc2)=[N+]([O-])c2cccnc21 | > 2.72 |  |  |  | 
 | O=C1C(c2ccc(Cl)cc2)=[N+]([O-])c2cc[n+]([O-])cc21 | > 5.44 |  |  |  | 
 | COc1ccc2cc(C3=[N+]([O-])c4cc(N)ccc4C3=O)ccc2c1 | 1.32 | 6 | 7.8 |  | 
 | COc1ccc2c(c1)C(=O)C(c1ccc(N)cc1)=[N+]2[O-].Cl | < 0.003 | >3233 | 9.7 |  | 
 | CCCCNc1ccc(C2=[N+]([O-])c3ccc(OC)cc3C2=O)cc1 | 0.021 | 2057 | 43.2 |  | 
